In ChEMBL document CHEMBL1152956, “Synthesis and cytotoxic activity of 5,6-heteroaromatically annulated pyridine-2,4-diamines” (Bioorg Med Chem, 2009):

Legend:
5637 [1] = experiment: Growth inhibition of human 5637 cells at 20 uM after 96 hrs by crystal violet staining; type: functional; details: Homo sapiens, 5637, 96 h; read-out: GI
Outline: (§1)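 This was a single-concentration screen. Actively dividing cells had 96 h continuous exposure to compound diluted 1000-fold from a DMSO solution into medium. Cells were fixed with glutaraldehyde and stained with crystal violet. Bound dye was redissolved in 70% ethanol and read at OD 570 nm. Growth inhibition was expressed against untreated controls.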

DAN-G [2] = experiment: Cytotoxicity against human DAN-G cells after 96 hrs by crystal violet staining; type: functional, cell-based
Outline: (§2)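 Compounds were held as 20 mM DMSO stocks at -20 °C and serially diluted in DMSO to working solutions of 20, 10, 5.0, 2.50, 1.25 and […]. Five of these were diluted 1000-fold into medium, with DMSO-only controls. Dividing cells had 96 h continuous exposure, then glutaraldehyde fixation and crystal violet staining. Dye was redissolved in 70% ethanol and read at OD 570 nm. IC50 came from linear regression of log dose–response curves.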

A-427 [3] = experiment: Cytotoxicity against human A427 cells after 96 hrs by crystal violet staining; type: functional, cell-based; details: A-427, 96 h; outline: as §2
MCF7 [4] = experiment: Cytotoxicity against human MCF7 cells after 96 hrs by crystal violet staining; type: functional, cell-based; details: MCF7, 96 h; outline: as §2
MCF7 [5] = experiment: Growth inhibition of human MCF7 cells at 20 uM after 96 hrs by crystal violet staining; type: functional; details: MCF7, 96 h, read-out: GI; outline: as §1
[6] = Cytotoxicity against human LCLC-103H cells after 96 hrs by crystal violet staining; type: functional, cell-based; outline: as §2
RT-4 [7] = experiment: Cytotoxicity against human RT4 cells after 96 hrs by crystal violet staining; type: functional, cell-based; details: RT-4, 96 h; outline: as §2
[8] = Growth inhibition of human LCLC-103H cells at 20 uM after 96 hrs by crystal violet staining; type: functional; details: read-out: GI; outline: as §1
5637 [9] = experiment: Cytotoxicity against human 5637 cells after 96 hrs by crystal violet staining; type: functional, cell-based; details: Homo sapiens, 5637, 96 h; outline: as §2
A-427 [10] = experiment: Growth inhibition of human A427 cells at 20 uM after 96 hrs by crystal violet staining; type: functional; details: A-427, 96 h, read-out: GI; outline: as §1
RT-4 [11] = experiment: Growth inhibition of human RT4 cells at 20 uM after 96 hrs by crystal violet staining; type: functional; details: RT-4, 96 h, read-out: GI; outline: as §1
DAN-G [12] = experiment: Growth inhibition of human DAN-G cells at 20 uM after 96 hrs by crystal violet staining; type: functional; details: read-out: GI; outline: as §1

In the case of CN(C)c1cc(N)c2c3c(sc2n1)CCCC3, the inhibition of growth at 20 µM 5637 [1] is reported as less than 50%, the IC50 (DAN-G [2]) is reported as greater than 20 µM and the IC50 (A-427 [3]) is reported as greater than 20 µM. For the same compound, the IC50 (MCF7 [4]) was greater than 20 µM, the inhibition of growth at 20 µM (MCF7 [5]) was less than 50% and the IC50 [6] was greater than 20 µM. The IC50 (RT-4 [7]) was greater than 20 µM, the inhibition of growth at 20 µM [8] was less than 50% and the IC50 5637 [9] was greater than 20 µM. The inhibition of growth at 20 µM (A-427 [10]) was less than 50%, the inhibition of growth at 20 µM (RT-4 [11]) was less than 50% and the inhibition of growth at 20 µM (DAN-G [12]) was less than 50%.
Compound Cc1c(C)n(Cc2ccccc2)c2nc(N(C)C)cc(N)c12 has an IC50 (DAN-G [2]) greater than 20 µM, an IC50 (A-427 [3]) of 12.5 µM and an IC50 (MCF7 [4]) of 13.1 µM. It also gave an IC50 [6] greater than 20 µM, an IC50 (RT-4 [7]) of 19.6 µM and an inhibition of growth at 20 µM [8] of less than 50%. It also gave an IC50 5637 [9] of 11.8 µM and an inhibition of growth at 20 µM (DAN-G [12]) of less than 50%.
For C=CCn1c(-c2ccccc2)c(-c2ccccc2)c2c(N)cc(N(C)C)nc21, the IC50 (DAN-G [2]) was greater than 20 µM, the IC50 (A-427 [3]) was 3.93 µM and the IC50 (MCF7 [4]) was 9.04 µM. The IC50 [6] was greater than 20 µM, the IC50 (RT-4 [7]) was 12.1 µM and the inhibition of growth at 20 µM [8] was less than 50%. The IC50 5637 [9] was 16.9 µM and the inhibition of growth at 20 µM (DAN-G [12]) was less than 50%.
With Cc1c(-c2ccccc2)sc2nc(N(C)C)cc(N)c12 the IC50 (DAN-G [2]) was 16.4 µM, the IC50 (A-427 [3]) was 15.3 µM and the IC50 (MCF7 [4]) was 13.6 µM. The IC50 [6] was greater than 20 µM, the IC50 (RT-4 [7]) was 6.19 µM and the inhibition of growth at 20 µM [8] was less than 50%. For the same compound, the IC50 5637 [9] was 17.7 µM.
Nc1cc(N2CCCC2)nc2sc(-c3ccccc3)c(-c3ccccc3)c12 showed an IC50 (DAN-G [2]) of 8.17 µM, an IC50 (A-427 [3]) of 8.76 µM and an IC50 (MCF7 [4]) of 13.7 µM. It also gave an IC50 [6] of 9.79 µM, an IC50 (RT-4 [7]) greater than 20 µM and an IC50 5637 [9] of 8.18 µM. For the same compound, the inhibition of growth at 20 µM (RT-4 [11]) was less than 50%.
In the case of Cc1oc2nc(N3CCCC3)cc(N)c2c1C, the inhibition of growth at 20 µM 5637 [1] is reported as less than 50%, the IC50 (DAN-G [2]) is reported as greater than 20 µM and the IC50 (A-427 [3]) is reported as greater than 20 µM. It also gave an IC50 (MCF7 [4]) greater than 20 µM, an inhibition of growth at 20 µM (MCF7 [5]) of less than 50% and an IC50 [6] greater than 20 µM. For the same compound, the IC50 (RT-4 [7]) was greater than 20 µM, the inhibition of growth at 20 µM [8] was less than 50% and the IC50 5637 [9] was greater than 20 µM. For the same compound, the inhibition of growth at 20 µM (A-427 [10]) was less than 50%, the inhibition of growth at 20 µM (RT-4 [11]) was less than 50% and the inhibition of growth at 20 µM (DAN-G [12]) was less than 50%.
Cc1cc2c(N)cc(N(C)C)nc2nc1-c1ccccc1 gave an IC50 (DAN-G [2]) of 18.1 µM, an IC50 (A-427 [3]) of 11.8 µM and an IC50 (MCF7 [4]) of 11.7 µM. For the same compound, the IC50 [6] was greater than 20 µM, the IC50 (RT-4 [7]) was 5 µM and the inhibition of growth at 20 µM [8] was less than 50%. It also gave an IC50 5637 [9] of 8.82 µM.
CN(C)c1cc(N)c2c3ccccc3n(C)c2n1 showed an inhibition of growth at 20 µM 5637 [1] of less than 50%, an IC50 (DAN-G [2]) greater than 20 µM and an IC50 (A-427 [3]) greater than 20 µM. The IC50 (MCF7 [4]) was greater than 20 µM, the inhibition of growth at 20 µM (MCF7 [5]) was less than 50% and the IC50 [6] was greater than 20 µM. It also gave an IC50 (RT-4 [7]) greater than 20 µM, an inhibition of growth at 20 µM [8] of less than 50% and an IC50 5637 [9] greater than 20 µM. The inhibition of growth at 20 µM (A-427 [10]) was less than 50%, the inhibition of growth at 20 µM (RT-4 [11]) was less than 50% and the inhibition of growth at 20 µM (DAN-G [12]) was less than 50%.
Compound COc1ccc(Cn2c3nc(N(C)C)cc(N)c3c3ccc4ccccc4c32)cc1 has an inhibition of growth at 20 µM 5637 [1] of less than 50%, an IC50 (DAN-G [2]) greater than 20 µM and an IC50 (A-427 [3]) greater than 20 µM. It also gave an IC50 (MCF7 [4]) greater than 20 µM, an inhibition of growth at 20 µM (MCF7 [5]) of less than 50% and an IC50 [6] greater than 20 µM. The IC50 (RT-4 [7]) was greater than 20 µM, the inhibition of growth at 20 µM [8] was less than 50% and the IC50 5637 [9] was greater than 20 µM. For the same compound, the inhibition of growth at 20 µM (A-427 [10]) was less than 50%, the inhibition of growth at 20 µM (RT-4 [11]) was less than 50% and the inhibition of growth at 20 µM (DAN-G [12]) was less than 50%.
For CN(C)c1cc(N)c2c(-c3ccccc3)c(-c3ccccc3)sc2n1, the IC50 (DAN-G [2]) was 15.2 µM, the IC50 (A-427 [3]) was 11.2 µM and the IC50 (MCF7 [4]) was 16.2 µM. For the same compound, the IC50 [6] was 10.6 µM, the IC50 (RT-4 [7]) was greater than 20 µM and the IC50 5637 [9] was 10.1 µM. The inhibition of growth at 20 µM (RT-4 [11]) was less than 50%.
With Cc1nc2nc(N(C)C)cc(N)c2cc1-c1ccccc1 the inhibition of growth at 20 µM 5637 [1] was less than 50%, the IC50 (DAN-G [2]) was greater than 20 µM and the IC50 (MCF7 [4]) was greater than 20 µM. For the same compound, the inhibition of growth at 20 µM (MCF7 [5]) was less than 50%, the IC50 [6] was greater than 20 µM and the IC50 (RT-4 [7]) was greater than 20 µM. It also gave an inhibition of growth at 20 µM [8] of less than 50%, an IC50 5637 [9] greater than 20 µM and an inhibition of growth at 20 µM (RT-4 [11]) of less than 50%. The inhibition of growth at 20 µM (DAN-G [12]) was less than 50%.
With Cc1oc2nc(N(C)C)cc(N)c2c1C the inhibition of growth at 20 µM 5637 [1] was less than 50%, the IC50 (DAN-G [2]) was greater than 20 µM and the IC50 (A-427 [3]) was greater than 20 µM. For the same compound, the IC50 (MCF7 [4]) was greater than 20 µM, the inhibition of growth at 20 µM (MCF7 [5]) was less than 50% and the IC50 [6] was greater than 20 µM. It also gave an IC50 (RT-4 [7]) greater than 20 µM, an inhibition of growth at 20 µM [8] of less than 50% and an IC50 5637 [9] greater than 20 µM. The inhibition of growth at 20 µM (A-427 [10]) was less than 50%, the inhibition of growth at 20 µM (RT-4 [11]) was less than 50% and the inhibition of growth at 20 µM (DAN-G [12]) was less than 50%.
